Data set [1] addresses T1, Glycogen phosphorylase, muscle form (Oryctolagus cuniculus, UniProt P00489).
T1 sequence (P00489 whole entry): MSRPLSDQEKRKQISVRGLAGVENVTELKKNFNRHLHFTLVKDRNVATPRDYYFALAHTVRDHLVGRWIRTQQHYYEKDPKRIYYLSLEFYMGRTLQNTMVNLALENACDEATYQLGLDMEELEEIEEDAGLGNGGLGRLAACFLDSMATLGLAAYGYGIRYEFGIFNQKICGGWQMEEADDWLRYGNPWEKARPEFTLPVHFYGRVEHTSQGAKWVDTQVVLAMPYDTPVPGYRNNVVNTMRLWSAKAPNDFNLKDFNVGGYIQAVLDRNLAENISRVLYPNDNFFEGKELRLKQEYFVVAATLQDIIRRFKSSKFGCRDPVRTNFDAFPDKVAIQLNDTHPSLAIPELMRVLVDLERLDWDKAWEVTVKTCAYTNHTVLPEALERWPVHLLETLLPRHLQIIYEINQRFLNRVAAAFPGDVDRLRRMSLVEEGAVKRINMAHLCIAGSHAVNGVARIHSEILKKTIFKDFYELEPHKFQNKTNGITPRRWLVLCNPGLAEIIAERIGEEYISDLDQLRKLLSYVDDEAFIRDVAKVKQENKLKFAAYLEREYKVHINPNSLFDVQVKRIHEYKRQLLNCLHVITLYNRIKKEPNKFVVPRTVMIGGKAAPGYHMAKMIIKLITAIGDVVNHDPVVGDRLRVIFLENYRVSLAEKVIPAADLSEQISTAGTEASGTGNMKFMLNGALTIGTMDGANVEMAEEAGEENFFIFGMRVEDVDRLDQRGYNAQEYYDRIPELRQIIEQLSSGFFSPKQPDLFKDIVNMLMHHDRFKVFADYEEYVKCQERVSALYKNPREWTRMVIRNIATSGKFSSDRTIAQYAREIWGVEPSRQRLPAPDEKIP
Description: Inhibition of rabbit muscle glycogen phosphorylase a.

Data set [2] relates to PC-3. In words: Cytotoxicity against human PC3 cells after 48 hrs by MTT assay. In kind it is functional, cell-based. Summed up: (§1)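 Cells seeded and allowed to adhere at 37 °C in a CO2 incubator, then exposed for 48 h to 0.0001, 0.0005, 0.001, 0.005, 0.01, 0.05 or 0.1 mmol·L−1 compound. MTT (5%) added for a further 4 h, absorbance read at 570 nm.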
For data set [3], the system named is A549. In words: Cytotoxicity against human A549 cells after 48 hrs by MTT assay. The note with it: A549, 48 h. The data set is classed as functional, cell-based. An outline of the steps: as §1
For data set [4], the system named is MCF7. Description: Cytotoxicity against human MCF7 cells after 48 hrs by MTT assay. The data set is classed as functional, cell-based. To be noted: MCF7, 48 h. Summed up:
as §1

Data set [5] concerns HeLa. In words: Cytotoxicity against human HeLa cells after 48 hrs by MTT assay. The data set is classed as functional, cell-based. An outline of the steps:
as §1

Data set [6] concerns BGC-823. Description: Cytotoxicity against human BGC823 cells after 48 hrs by MTT assay. The data set is classed as functional, cell-based. An outline of the steps:
as §1

In data set [7] the test system is Human immunodeficiency virus 1. In words: Antiviral activity against Human immunodeficiency virus 1 NL4-3 infected in MT4 lymphocytes assessed as p24 antigen level by ELISA. The data set is classed as functional, organism-based. Summed up: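 HIV-1 NL4-3 variants at MOI 0.01 infect MT-4 cells in a replication screening assay run in 96-well format.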
Data set [8] deals with MT4. In words: Cytotoxicity against human MT4 lymphocytes after 48 hrs by MTT assay. The data set is classed as cell-based.
Data set [9] is described as follows: Therapeutic index, ratio of IC50 for human lymphocytes to EC50 for Human immunodeficiency virus 1 NL4-3. To be noted: read-out: TI.
[10] abbreviates: Homo sapiens, PC-3, 48 h, read-out: IC50.
Where [11] appears, read: Homo sapiens, HeLa, 48 h, read-out: IC50.
[12] abbreviates: Homo sapiens, BGC-823, 48 h, read-out: IC50.
Setting [13] is: Human immunodeficiency virus 1, NL4-3, read-out: EC50.
The mark [14] stands for this setting: Homo sapiens, MT4, 48 h, read-out: IC50.

From ChEMBL document CHEMBL1641550, “Efficient synthesis and biological evaluation of epiceanothic acid and related compounds” (Bioorg Med Chem Lett, 2011) come the findings set out here.

Where a name gives a salt, the structure may show the parent alone.

For `C=C(C)[C@@H]1CC[C@]2(COC(c3ccccc3)(c3ccccc3)c3ccccc3)CC[C@]3(C)[C@H](CC[C@@H]4[C@@](C)(CC(=O)O)[C@H](C(C)(C)C(=O)O)CC[C@]43C)[C@@H]12`, the half-inhibitory concentration (IC50) in [1] (read-out: IC50) was 0.21 µM; in [2] (setting [10]) it was 6.75 µM; in data set [3], 136 µM; in [4], 560 µM; in [5] (hela), “Not Active”; in data set [6] (bgc-823) it was “Not Active”.

With `C=C(C)[C@@H]1CC[C@]2(COC(c3ccccc3)(c3ccccc3)c3ccccc3)CC[C@]3(C)[C@H](CC[C@@H]4[C@@](C)(CC(=O)OC)[C@H](C(C)(C)C(=O)OC)CC[C@]43C)[C@@H]12`, the IC50 was determined as 2.87 µM in data set [1] (read-out: IC50); 5.32 µM in [2] (setting [10]); 996 µM in data set [3]; 374 µM in [4]; 17.1 µM in [5] (setting [11]); 9.54 µM in data set [6] (setting [12]).

Consider `C=C(C)[C@@H]1CC[C@]2(COC(c3ccccc3)(c3ccccc3)c3ccccc3)CC[C@]3(C)[C@H](CC[C@@H]4[C@@]5(C)[C@H](C(=O)OC)[C@H](O)C(C)(C)[C@@H]5CC[C@]43C)[C@@H]12`, for which the IC50 in [1] (read-out: IC50) is 20.1 µM; in [2] (pc-3), “Not Active”; in [3], 770 µM; in data set [4], 398 µM; in data set [5] (hela), “Not Active”.

For `C=C(C)[C@@H]1CC[C@]2(COC(c3ccccc3)(c3ccccc3)c3ccccc3)CC[C@]3(C)[C@H](CC[C@@H]4[C@@]5(C)[C@H](C(=O)OC)[C@H](OC(C)=O)C(C)(C)[C@@H]5CC[C@]43C)[C@@H]12`, the concentration for a half-maximal effect (EC50) result in [7] is “Not Active”. Moreover, the IC50 entry in [8] (mt4) is “Not Active”; in [1] (read-out: IC50) it was 15.2 µM; in [2] (pc-3), “Not Active”; in data set [3], 892 µM; in data set [4], 565 µM; in data set [5] (hela), “Not Active”. Moreover, in data set [6] (bgc-823), the IC50 entry is on record as “Not Active”.

On to `C=C(C)[C@@H]1CC[C@]2(CO)CC[C@]3(C)[C@H](CC[C@@H]4[C@@]5(C)[C@H](C(=O)OC)[C@H](OC(C)=O)C(C)(C)[C@@H]5CC[C@]43C)[C@@H]12`, for which the EC50 result in [7] is recorded as “Not Active”. Further, the IC50 result in data set [8] (mt4) was “Not Active”; in data set [1], “Not Active”; in [2] (setting [10]) it was 66.3 µM; in data set [3], 62.9 µM; in data set [4] it was 604 µM; in data set [6] (setting [12]) it was 25.9 µM.

Turning to `C=C(C)[C@@H]1CC[C@]2(C=O)CC[C@]3(C)[C@H](CC[C@@H]4[C@@]5(C)[C@H](C(=O)OC)[C@H](OC(C)=O)C(C)(C)[C@@H]5CC[C@]43C)[C@@H]12`, the EC50 result in [7] is reported as “Not Active”. Also, the IC50 result in data set [8] (mt4) was “Not Active”; in [1] (read-out: IC50), 53.8 µM; in [2] (setting [10]) it was 8.51 µM; in data set [3], 194 µM; in data set [4] it was 32.5 µM; in [5] (setting [11]), 105 µM. Moreover, the half-inhibitory concentration (IC50) in data set [6] (setting [12]) was found to be 12.7 µM.

On to `C=C(C)[C@@H]1CC[C@]2(C(=O)O)CC[C@]3(C)[C@H](CC[C@@H]4[C@@]5(C)[C@H](C(=O)OC)[C@H](OC(C)=O)C(C)(C)[C@@H]5CC[C@]43C)[C@@H]12`, for which the EC50 entry in data set [7] is “Not Active”. Also, the IC50 result in data set [8] (mt4) was “Not Active”; in data set [1] (read-out: IC50), 46.4 µM; in [2] (setting [10]), 10.8 µM; in [3] it was 0.89 µM; in data set [4], 0.33 µM; in data set [5] (setting [11]), 56.7 µM. In addition, the IC50 in [6] (setting [12]) came to 7.64 µM.

For `C=C(C)[C@@H]1CC[C@]2(CO)CC[C@]3(C)[C@H](CC[C@@H]4[C@@]5(C)CC[C@H](O)C(C)(C)[C@@H]5CC[C@]43C)[C@@H]12` [BETULIN], in data set [7], the EC50 entry was “Not Active”. Also, the IC50 result is “Not Active” in data set [8] (mt4) and 41.5 µM in [1] (read-out: IC50).

On to `C=C(C)[C@@H]1CC[C@]2(C(=O)O)CC[C@]3(C)[C@H](CC[C@@H]4[C@@]5(C)CC[C@H](OC(=O)CC(C)(C)C(=O)O)C(C)(C)[C@@H]5CC[C@]43C)[C@@H]12` [BEVIRIMAT], for which, in data set [7] (setting [13]), the half-maximal effective concentration (EC50) was found to be 0.082 µM. For the same molecule, the IC50 in [8] (setting [14]) was 15.2 µM. Also, the selectivity ratio in [9] came to 185.

Consider `COc1cccc2c1C(=O)c1c(O)c3c(c(O)c1C2=O)C[C@@](O)(C(=O)CO)C[C@@H]3O[C@H]1C[C@H](N)[C@H](O)[C@H](C)O1` [DOXORUBICIN HYDROCHLORIDE], for which the figures for the IC50 in [2] (setting [10]), in data set [3] and in data set [4] were 0.68 µM, 0.54 µM and 1.65 µM, respectively.

Regarding `C=C(C)[C@@H]1CC[C@]2(C(=O)O)CC[C@]3(C)[C@H](CC[C@@H]4[C@@]5(C)[C@H](C(=O)O)[C@H](O)C(C)(C)[C@@H]5CC[C@]43C)[C@@H]12` [EPICEANOTHIC ACID], the EC50 in data set [7] (setting [13]) is 15.6 µM. The IC50 stood at 38.9 µM in data set [8] (setting [14]); 194 µM in data set [1] (read-out: IC50); 19.7 µM in [2] (setting [10]); 16.8 µM in [3]; 87.2 µM in data set [4]; 2.41 µM in data set [6] (setting [12]). The selectivity ratio in [9] was 2.49.
